Measurements published in ChEMBL document CHEMBL2163271, “Antitumor agents 295. E-ring hydroxylated antofine and cryptopleurine analogues as antiproliferative agents: design, synthesis, and mechanistic studies” (J Med Chem, 2012).
The source made the active and inactive calls. The calls are words filed in the database; no cut-off is given here.

Legend:
A549 [1] = test: Downregulation of rabaptin-5 mRNA expression in human A549 cells by microarray analysis relative to control; format: functional
Procedure, shortened: (§1)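 Gene expression profiling of treated versus untreated A549 cells, with pathways analysed in the MetaCore database.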

A549 [2] = test: Downregulation of XIAP mRNA expression in human A549 cells by microarray analysis relative to control; format: functional; procedure, shortened: as §1
A549 [3] = test: Downregulation of casein kinase 1 mRNA expression in human A549 cells by microarray analysis relative to control; format: functional; procedure, shortened: as §1
[4] = Cytotoxicity against human CL1-5 cells assessed as cell viability after 48 hrs by SRB assay; format: functional, cell-based; settings: CL1-5, 48 h
Procedure, shortened: (§2)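 Human NSCLC lines (CL1-0, CL1-5, PC9, PC9IR) exposed to increasing compound concentrations for 48 h. Growth read by sulforhodamine B (SRB) staining, with IC50 in nM taken from the dose-response.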

A549 [5] = test: Downregulation of EEA1 mRNA expression in human A549 cells by microarray analysis relative to control; format: functional; procedure, shortened: as §1
A549 [6] = test: Cytotoxicity against human A549 cells after 2 hrs by methylene blue staining-based spectrophotometric analysis; format: functional, cell-based; settings: A549, 2 h
MRC5 = test: Cytotoxicity against human MRC5 cells assessed as cell viability after 48 hrs by SRB assay; format: functional, cell-based; settings: MRC5, 48 h
A549 [7] = test: Downregulation of HSP90 expression in human A549 cells at 3.6 nM after 48 hrs by RT-PCR analysis; format: functional, cell-based
Procedure, shortened: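 A549 cells exposed at 3.6 nM for 48 h. Transcript levels were measured by RT-PCR and compared with untreated cells.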

A549 [8] = test: Downregulation of PLEKHA8 mRNA expression in human A549 cells by microarray analysis relative to control; format: functional; procedure, shortened: as §1
A549 [9] = test: Downregulation of cyclin D protein expression in human A549 cells at 3.6 to 100 nM after 48 hrs by Western blot analysis; format: functional, cell-based
A549 [10] = test: Cytotoxicity against human A549 cells assessed as effect on cell morphology at 60 nM after 48 hrs by inverted phase-contrast microscopy; format: functional, cell-based
Procedure, shortened: (§3)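 A549 cells exposed to a rising concentration series for 48 h, including 60 nM. Cells were viewed under an inverted phase-contrast microscope and photographed, and cell number and morphology were scored by eye.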

A549 [11] = test: Upregulation of ubiquitin mRNA expression in human A549 cells by microarray analysis relative to control; format: functional; procedure, shortened: as §1
A549 [12] = test: Downregulation of collagen 4 mRNA expression in human A549 cells by microarray analysis relative to control; format: functional; procedure, shortened: as §1
A549 [13] = test: Downregulation of cAMP dependent PKA cat mRNA expression in human A549 cells by microarray analysis relative to control; format: functional; procedure, shortened: as §1
A549 [14] = test: Downregulation of DYRK2 mRNA expression in human A549 cells by microarray analysis relative to control; format: functional; procedure, shortened: as §1
A549 [15] = test: Downregulation of Eps 15 mRNA expression in human A549 cells by microarray analysis relative to control; format: functional; procedure, shortened: as §1
[16] = Cytotoxicity against human KBVIN cells overexpressing P-gp after 2 hrs by methylene blue staining-based spectrophotometric analysis; format: functional, cell-based
A549 [17] = test: Downregulation of beta-catenin expression in human A549 cells at 3.6 nM after 48 hrs by RT-PCR analysis
A549 [18] = test: Cytotoxicity against human A549 cells assessed as decrease in cell number at 60 nM after 48 hrs by inverted phase-contrast microscopy; format: functional, cell-based; procedure, shortened: as §3
A549 [19] = test: Cytotoxicity against human A549 cells assessed as cell viability after 48 hrs by SRB assay; format: functional, cell-based; settings: A549, 48 h
A549 [20] = test: Downregulation of syntazin 7 mRNA expression in human A549 cells by microarray analysis relative to control; format: functional; procedure, shortened: as §1
A549 [21] = test: Downregulation of beta-catenin mRNA expression in human A549 cells by microarray analysis relative to control
A549 [22] = test: Downregulation of SKP2 mRNA expression in human A549 cells by microarray analysis relative to control; format: functional; procedure, shortened: as §1
[23] = Cytotoxicity against human CL1-0 cells assessed as cell viability after 48 hrs by SRB assay; format: functional, cell-based; settings: CL1-0, 48 h; procedure, shortened: as §2
A549 [24] = test: Downregulation of SNAP-25 mRNA expression in human A549 cells by microarray analysis relative to control; format: functional; procedure, shortened: as §1
A549 [25] = test: Downregulation of beta-catenin protein expression in human A549 cells at 3.6 to 100 nM after 48 hrs by Western blot analysis
A549 [26] = test: Downregulation of FRS2 mRNA expression in human A549 cells by microarray analysis relative to control; format: functional; procedure, shortened: as §1
A549 [27] = test: Downregulation of FBXW mRNA expression in human A549 cells by microarray analysis relative to control; format: functional; procedure, shortened: as §1
A549 [28] = test: Downregulation of PLAU mRNA expression in human A549 cells by microarray analysis relative to control; format: functional; procedure, shortened: as §1
A549 [29] = test: Downregulation of HSP90 mRNA expression in human A549 cells by microarray analysis relative to control; format: functional; procedure, shortened: as §1
DU-145 = test: Cytotoxicity against human DU145 cells after 2 hrs by methylene blue staining-based spectrophotometric analysis; format: functional, cell-based; settings: DU-145, 2 h
A549 [30] = test: Downregulation of fibronectin mRNA expression in human A549 cells by microarray analysis relative to control; format: functional; procedure, shortened: as §1
PC-9 = test: Cytotoxicity against human PC9 cells assessed as cell viability after 48 hrs by SRB assay; format: functional, cell-based; settings: PC-9, 48 h; procedure, shortened: as §2
A549 [31] = test: Downregulation of SAP18 mRNA expression in human A549 cells by microarray analysis relative to control; format: functional; procedure, shortened: as §1
A549 [32] = test: Downregulation of VTI1B mRNA expression in human A549 cells by microarray analysis relative to control; format: functional; procedure, shortened: as §1
KB = test: Cytotoxicity against human KB cells after 2 hrs by methylene blue staining-based spectrophotometric analysis; format: functional, cell-based
A549 [33] = test: Downregulation of myosin 5b mRNA expression in human A549 cells by microarray analysis relative to control; format: functional; procedure, shortened: as §1
A549 [34] = test: Downregulation of PI3K reg class 1A mRNA expression in human A549 cells by microarray analysis relative to control; format: functional; procedure, shortened: as §1
A549 [35] = test: Downregulation of HSP90 protein expression in human A549 cells at 3.6 to 100 nM after 48 hrs by Western blot analysis; format: functional, cell-based
Procedure, shortened: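 A549 cells treated with graded compound concentrations for 48 h. Whole-cell extracts were immunoblotted with antibody against HSP90.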

A549 [36] = test: Downregulation of PECALM mRNA expression in human A549 cells by microarray analysis relative to control; format: functional; procedure, shortened: as §1
A549 [37] = test: Downregulation of CDK11 mRNA expression in human A549 cells by microarray analysis relative to control; format: functional; procedure, shortened: as §1
A549 [38] = test: Downregulation of PI3K cat class 1A mRNA expression in human A549 cells by microarray analysis relative to control; format: functional; procedure, shortened: as §1
SK-BR-3 = test: Cytotoxicity against human SKBR3 cells after 2 hrs by methylene blue staining-based spectrophotometric analysis; format: functional, cell-based; settings: SK-BR-3, 2 h
[39] = Cytotoxicity against human PC9IR cells assessed as cell viability after 48 hrs by SRB assay; format: functional, cell-based; procedure, shortened: as §2

## COc1ccc2c3c(c4cc(OC)c(OC)cc4c2c1)C[C@H]1C[C@H](O)CCN1C3
A549 [1]
  fold change (FC): <10
A549 [2]
  fold change (FC): <10
A549 [3]
  fold change (FC): <10
[4]
  IC50: 8.7 nM
A549 [5]
  fold change (FC): <10
A549 [6]
  IC50: 22 nM
MRC5
  IC50: 98 nM
A549 [7]
  Activity: Active
A549 [8]
  fold change (FC): <10
A549 [9]
  Activity: Active
A549 [10]
  Activity: inactive
A549 [11]
  fold change (FC): >10
A549 [12]
  fold change (FC): <10
A549 [13]
  fold change (FC): <10
A549 [14]
  fold change (FC): <10
A549 [15]
  fold change (FC): <10
[16]
  IC50: 25 nM
A549 [17]
  Activity: Active
A549 [18]
  Activity: Active
A549 [19]
  IC50: 9 nM
A549 [20]
  fold change (FC): <10
A549 [21]
  fold change (FC): <10
A549 [22]
  fold change (FC): <10
[23]
  IC50: 58.4 nM
A549 [24]
  fold change (FC): <10
A549 [25]
  Activity: Active
A549 [26]
  fold change (FC): <10
A549 [27]
  fold change (FC): <10
A549 [28]
  fold change (FC): <10
A549 [29]
  fold change (FC): <10
DU-145
  IC50: 11 nM
A549 [30]
  fold change (FC): <10
PC-9
  IC50: 8.2 nM
A549 [31]
  fold change (FC): <10
A549 [32]
  fold change (FC): <10
KB
  IC50: 23 nM
A549 [33]
  fold change (FC): <10
A549 [34]
  fold change (FC): <10
A549 [35]
  Activity: Active
A549 [36]
  fold change (FC): <10
A549 [37]
  fold change (FC): <10
A549 [38]
  fold change (FC): <10
SK-BR-3
  IC50: 72 nM
[39]
  IC50: 43.2 nM
